# Rows were chosen to be rich in hits. Some 1.6% of all compounds tested hit in one or more screens of this group.
# DDE Tn7 FP inh = disrupts Tn7 cyclic peptide binding to fibrin D-Dimer-E complex; P02675; FP displacement of FITC-Tn7 peptide from fibrin DD(E); 0% = median of compound wells per plate; inhibition, % at 8.3 µM; actives 0.13% (n = 370,000);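 active = inhibition above the mean of compounds falling within the control limits plus 3 SD of them, cut at about 14% in these data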;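 also: 0% = plate median of compound wells and 100% = 10 µM Aha-Tn7 peptide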
#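 assay system = human clot-derived fibrin DD(E) complex | quantity = Fibrin-DD(E) at 2 µM final | timing = 10 min preincubation, 3 h with tracer, room temperature | signal = fluorescence polarization | measure = percent inhibition | benchmarks = high control wells with 10 µM unlabelled Aha-Tn7 peptide (full inhibition) | replicates = singlicate testing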
# MT1-MMP act inh = blocks activation of human MT1-MMP | HT1080 RFP-PRO-GFP cells, GFP/RFP ratio fluorescence, overnight; percent of plate control window, DMSO zero | GFP/RFP ratio change, % at 20 µM | actives 0.061% (n = 360,000) | AID 651647;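 active = GFP/RFP ratio change of at least 30% with cell ATP level not reduced by more than half and red fluorescence within 50% of control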
#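 Assay system: HT1080 RFP-PRO-GFP cells | Dosing: 20 µM single dose, 1% DMSO | Incubation: Cells overnight before dosing, compound overnight, 37 °C, 5% CO2 | Evaluation: GFP/RFP fluorescence ratio | Control set: DMSO-only wells and HT1080 RFP-L50D-GFP cell wells as references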
# ADAM17 inh = inhibits human ADAM17. inhibition, % at 6.95 µM. P78536. recombinant ADAM17, EDANS/DABCYL FRET peptide cleavage. actives 0.83% (n = 370,000);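 active = inhibition above the mean of compounds lying between control limits plus 3 SD, set per campaign, cut at about 8.5% in these data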;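 also: 0% = DMSO-only wells as the low control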
# DDE Tn6 FP inh = disrupts Tn6 cyclic peptide binding to fibrin D-Dimer-E complex; P02675; Fibrin DD(E) TRITC-Tn6 fluorescence polarization displacement; inhibition, % at 8.3 µM; actives 0.21% (n = 370,000);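 active = inhibition above a per-campaign cutoff: mean of compounds within control limits plus 3 SD, cut at about 15% in these data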;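 also: 0% = median of all compound wells on the plate and 100% = blocking peptide control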
# ADAM10 inh = inhibits human ADAM10 | O14672 | recombinant ADAM10, EDANS/DABCYL FRET peptide cleavage, 3 h | inhibition, % at 7 µM | actives 0.62% (n = 370,000) | AID 720582;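 active = inhibition above a per-campaign cutoff equal to the mean of compounds falling between control-based bounds plus 3 SD, cut at about 20% in these data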;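 also: 0% = DMSO wells while the 100% control is not disclosed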
# Target sequence (O14672 214-748 limits assumed): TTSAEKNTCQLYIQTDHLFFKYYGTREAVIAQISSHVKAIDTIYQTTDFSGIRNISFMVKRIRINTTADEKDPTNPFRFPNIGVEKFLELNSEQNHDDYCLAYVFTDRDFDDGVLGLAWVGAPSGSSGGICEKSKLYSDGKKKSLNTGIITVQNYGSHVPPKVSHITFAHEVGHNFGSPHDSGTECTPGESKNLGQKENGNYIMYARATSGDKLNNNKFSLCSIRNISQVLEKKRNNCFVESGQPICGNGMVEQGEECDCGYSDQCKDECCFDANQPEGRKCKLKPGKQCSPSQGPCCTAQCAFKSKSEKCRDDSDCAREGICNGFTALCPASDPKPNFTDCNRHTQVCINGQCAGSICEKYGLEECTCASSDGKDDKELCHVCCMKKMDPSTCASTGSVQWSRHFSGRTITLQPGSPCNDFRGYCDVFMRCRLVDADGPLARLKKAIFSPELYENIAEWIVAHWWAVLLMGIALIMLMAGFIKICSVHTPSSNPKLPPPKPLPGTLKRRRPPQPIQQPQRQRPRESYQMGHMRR
# ADAM10 counter = ADAM10 inhibition, counter-screen for ADAM17 exosite hits; shares compounds with ADAM17 inh; recombinant ADAM10, EDANS/DABCYL FRET peptide cleavage, 3 h; inhibition, % at 6.95 µM; actives 47% (n = 2,900);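 active = mean inhibition over the triplicate runs exceeds the activity threshold set in the earlier primary screen, cut at about 20% in these data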;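 also: 0% = DMSO wells and 100% = marimastat wells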
# ADAM17 confirm = human ADAM17 inhibition, confirmation; inhibition, % at 6.95 µM; recombinant ADAM17, EDANS/DABCYL QFRET peptide cleavage; actives 65% (n = 2,900); AID 743257; shares compounds with ADAM17 inh;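 active = mean inhibition across replicates above the hit cutoff set in the primary screen, cut at about 8.5% in these data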;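 also: 0% = DMSO wells and 100% = marimastat wells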
# Starred values were filed as active, the others as inactive; i = inactive; · = no result shown.
SMILES,DDE Tn7 FP inh,MT1-MMP act inh,ADAM17 inh,DDE Tn6 FP inh,ADAM10 inh,ADAM10 counter,ADAM17 confirm
Cc1c(C(=O)N(Cc2ccc(N(C)C)cc2)CC2CCCO2)oc2ccccc12 (configuration not stated),5,-4,10.0*,4,11,-6,1
Cc1cccc(NC(=O)c2nc[nH]c2C(=O)Nc2cccc(C)c2)c1,7,2,-2,-1,-2,·,·
COc1cc(/C=N/NC(=O)c2cc(-c3ccccc3)nc3ccccc23)ccc1O,3,3,1,1,8,·,·
Cc1cc(Cl)ccc1C(O)c1ncc(-c2cccc(C(F)(F)F)c2)[nH]1 (configuration not stated),4,4,9.2*,1,14,40*,18*
C=CCCC1CN(Cc2ccc(OC)cc2)S(=O)(=O)c2c(cccc2Sc2ccc(OC)c(OC)c2)O1 (configuration not stated),0,·,3,-5,6,·,·
O=C(NCc1ccccc1)Nc1ccccc1C(=O)N1CCCC1,7,·,-3,4,-7,·,·
O=C(COCc1ccccc1)NC1CCCCN(Cc2cccc(Cl)c2)C1=O (configuration not stated),2,·,3,2,6,·,·
CC(C)(C)NS(=O)(=O)c1ccc(CCC(=O)Nc2cc(Cl)ccc2Oc2ccccc2)cc1,-1,-10,9.7*,-3,19,33*,19*
COCCCNC(=O)c1nnn2c1nc(N)c1cc(Cl)ccc12,-9,·,-82,6,-339,·,·
CN(Cc1ccccc1)C(=O)c1ccc(NC(=O)Cc2ccc(NC(=O)C3CCCN(C(=O)CCc4ccccc4)C3)cc2)cc1 (configuration not stated),12,5,9.4*,4,11,21*,11*
CCOc1ccc(NC(=O)CN2CCCC2c2cccs2)cc1S(=O)(=O)N1CCCC1 (configuration not stated),0,-1,2,-3,-3,·,·
CC(C)(C)OC(=O)N(Cc1ccccc1)Cc1ccccc1OCc1ccc(NC(=O)C2CCC2)cc1,-3,-6,13*,0,8,13,11*
CCCCc1c(-c2ccccc2OC)ncn1Cc1ccc(F)c(F)c1,8,·,0,4,2,·,·
S=C(SCc1cc(Cl)cc2c1OCOC2)N1CCSCC1,6,·,-5,-7,-2,·,·
C[C@H](O)[C@@H]1C(=O)N2CCc3c([nH]c4c(-c5ccc6c(c5)OCO6)cccc34)[C@@H]2C[C@@H]1N(C)C(=O)NC1CCCCC1,-4,·,-16,-11,-49,·,·
CCCN(C(=O)c1cn(CCC)c2ccccc12)c1ccc(Oc2cccnc2)cc1,0,·,10*,-21,11,16,9.1*
CN(Cc1ccccc1)S(=O)(=O)c1ccc(NC(=O)C2CCCO2)cc1 (configuration not stated),0,1,8.9*,1,0,-5,-1
CN(c1ccccc1)S(=O)(=O)c1cccc(C(=O)Nc2cccc(C(=O)NC3CC3)c2)c1,3,5,9.2*,-6,2,3,3
Cc1ccc(CNC(=O)C(=O)NCC2OCCN2S(=O)(=O)c2ccc(C)cc2)cc1 (configuration not stated),-8,3,11*,3,-6,-7,1
COc1cc(NC(=O)c2ccc(S(=O)(=O)N(C)c3ccccc3OC)cc2)cc(OC)c1,-1,3,9.4*,0,19,25*,13*
CCOC(=O)[C@@H]1[C@H]2COc3ccc(Br)cc3[C@H]2N2C(=O)N(c3ccc(Br)cc3)C(=O)[C@]12C,-6,-3,9.2*,11,12,31*,21*
c1ccc(CSc2nnc(SCc3ccccn3)s2)nc1,-8,5,9.0*,6,9,5,9
CCOC(=O)N1CCN(C(=O)C[C@H]2C[C@@]3(C(=O)OC)C(=C[C@H](C(C)C)O[C@@H]3C3CC3)N(Cc3ccco3)C2=O)CC1,-2,·,3,-2,7,·,·
Cc1c(C(=O)NC(=S)Nc2ccc(NC(=O)c3cccs3)cc2)cccc1[N+](=O)[O-],2,1,12*,6,18,29*,20*
Cc1ccc(CNC(=O)O[C@H]2CC[C@@]34CCCN3C(=O)CCC[C@H]4[C@H]2C)o1,1,·,-7,4,-7,·,·
SMILES,DDE Tn7 FP inh,MT1-MMP act inh,ADAM17 inh,DDE Tn6 FP inh,ADAM10 inh,ADAM10 counter,ADAM17 confirm
Cc1cccc(COC[C@H](Cc2ccccc2)N2CCN(C(=O)c3ccc(C(F)(F)F)cc3)CCC2=O)c1,7,-4,8,0,18,·,·
CN(Cc1ccccc1)C(=O)c1cccc(NC(=O)Cc2ccc(NC(=O)C3CCN(C(=O)c4ccccc4)CC3)cc2)c1,7,0,-2,4,-8,·,·
CN(C)CCNC(C(=O)Nc1cccc(C(F)(F)F)c1)c1ccccc1 (configuration not stated),1,3,-1,0,-10,·,·
COc1ccc(N(C)S(=O)(=O)c2cccc(C(=O)Nc3nc(C)cs3)c2)cc1,-6,-1,3,-12,-2,·,·
COC(=O)[C@]12C[C@H](CC(=O)NCCCCc3ccccc3)C(=O)N(Cc3cccc4ccccc34)C1=C[C@H](C(C)C)O[C@@H]2C1CC1,-2,·,9.6*,-4,6,12,12*
OC(c1ccc(-c2ccccc2)cc1)c1ncc(-c2ccc(C(F)(F)F)cc2)[nH]1 (configuration not stated),-1,1,9.1*,1,6,23*,13*
Cc1ccc2ccccc2c1C(O)c1ncc(-c2cccc(C(F)(F)F)c2)[nH]1 (configuration not stated),-2,8,12*,1,12,26*,15*
